Assay results collected from several papers.
Lines come from different studies, so protocols differ.

O=C(Nc1ccn(Cc2ccc(O)cc2C(F)(F)F)n1)c1c(F)cccc1F — Papp (PAMPA): 36 ×10⁻⁶ cm/s
Cc1cccnc1CNc1nc(-c2ccccn2)nc2ccccc12 — Papp (PAMPA; 10 µM, 3 h, pH 7.4): 27.1 ×10⁻⁶ cm/s
CC(C)Nc1ccnc(Nc2cccc(-n3ccnc3)c2)n1 — Papp (PAMPA; 50 nM, 30 min): 2070 ×10⁻⁶ cm/s
N=c1c2c(-c3ccccc3)c(-c3ccccc3)n(Cc3ccc(OC(F)(F)F)cc3)c2ncn1[C@H]1CC[C@H](O)CC1 — Papp (PAMPA; 50 µM, 30 min): 1250 ×10⁻⁶ cm/s
CC(C)Nc1ccnc(Nc2cccc(-c3nccs3)c2)n1 — Papp (PAMPA; 50 nM, 30 min): 1960 ×10⁻⁶ cm/s
COc1cc(CN2CCc3c(cc(Cn4ccnc4C)cc3-c3cn(C)nc3C(F)(F)F)C2=O)cc(OC)c1 — Papp (PAMPA; 100 µM, 5 h, pH 7.4): 5.3 ×10⁻⁶ cm/s
CC(C)NCC(O)COc1cccc2ccccc12 (centres unmarked) — Papp (PAMPA-BBB; 50 µM, 16 h, pH 7.4): 22.4 ×10⁻⁶ cm/s
O=c1[nH]c2c(-c3ccccc3)csc2c(=O)n1O — Papp (PAMPA; 10 µM, 5 h): 1.5 ×10⁻⁶ cm/s
c1cncc(-c2cccc(Nc3nccc(NC4CCC4)n3)c2)c1 — Papp (PAMPA; 50 nM, 30 min): 2050 ×10⁻⁶ cm/s
C[C@@H](NC(=O)[C@@H](CC(=O)N1CCC(N2CCCCC2)CC1)N1C(=O)[C@@H](N2C(=O)OC[C@@H]2c2ccccc2)[C@H]1/C=C/c1cccc(I)c1)c1ccccc1 — Papp (PAMPA-BBB; 25 µg/mL, 18 h, pH 7.4): 2 to 4 ×10⁻⁶ cm/s
N=c1c2c(-c3ccccc3)cn(Cc3ccccc3)c2ncn1C1CCOCC1 — Papp (PAMPA; 50 µM, 30 min): 1730 ×10⁻⁶ cm/s
CNc1ccnc(Nc2cccc(-c3cccnc3)c2)n1 — Papp (PAMPA; 50 nM, 30 min): 2250 ×10⁻⁶ cm/s
O=c1[nH]c2cc(-c3ccc(Cl)cc3)sc2c(=O)n1O — Papp (PAMPA; 10 µM, 5 h): 1 ×10⁻⁶ cm/s
CN(C)CCn1cnc2c(c(-c3ccccc3)c(-c3ccccc3)n2Cc2ccccc2)c1=N — Papp (PAMPA; 50 µM, 30 min): 1360 ×10⁻⁶ cm/s
O=c1[nH]c2sccc2c(=O)n1O — Papp (PAMPA; 10 µM, 5 h): 0.08 ×10⁻⁶ cm/s
CC[C@@H](C)[C@@H]1NC(=O)[C@@H](Cc2ccccc2)OC(=O)CN(C)C(=O)[C@H]([C@H](C)CC)NC(=O)[C@@H](Cc2ccccc2)OC(=O)CN(C)C1=O — Papp (PAMPA): 28 ×10⁻⁶ cm/s
NC(=O)C1CCN(c2nc(-c3ccccn3)nc3ccccc23)C1 (centres unmarked) — Papp (PAMPA; 10 µM, 3 h, pH 7.4): 8 ×10⁻⁶ cm/s
Cc1c(C)n(Cc2ccccc2)c2ncn(C3CCOCC3)c(=N)c12 — Papp (PAMPA; 50 µM, 30 min): 1680 ×10⁻⁶ cm/s
COc1ccc(Nc2nc(-c3ccccn3)nc3ccccc23)cc1 — Papp (PAMPA; 10 µM, 3 h, pH 7.4): 36.3 ×10⁻⁶ cm/s
Cc1csc2[nH]c(=O)n(O)c(=O)c12 — Papp (PAMPA; 10 µM, 5 h): 0.2 ×10⁻⁶ cm/s
c1ccc(-c2nc(NCCn3ccnc3)c3ccccc3n2)nc1 — Papp (PAMPA; 10 µM, 3 h, pH 7.4): 8.4 ×10⁻⁶ cm/s
Cc1cc(-c2ccc(Sc3cc(=O)n(O)c(=O)[nH]3)cc2)ccc1F — Papp (PAMPA; 10 µM, 5 h): 1.1 ×10⁻⁶ cm/s
O=C(O)c1ccc2c(c1)nc(NCc1ccccc1)c1ncccc12 — Papp (PAMPA; 5 h, pH 7.4): 6.53 ×10⁻⁶ cm/s
CC(C)c1noc(C2CCN(c3ncnc(Nc4ccc(S(C)(=O)=O)cc4F)c3[N+](=O)[O-])CC2)n1 — Papp (PAMPA-BBB; 0.5 µM, 4 h, pH 7.4): 3.02 ×10⁻⁶ cm/s
COCC(C)Nc1ccnc(Nc2cccc(-c3cccnc3)c2)n1 (centres unmarked) — Papp (PAMPA; 50 nM, 30 min): 1910 ×10⁻⁶ cm/s
CCN1CCc2c(sc3[nH]c(=O)n(O)c(=O)c23)C1 — Papp (PAMPA; 10 µM, 5 h): 0.08 ×10⁻⁶ cm/s
O=C(CNc1cccc(OC(F)(F)F)c1)NC12CC3CC(CC(C3)C1)C2 — Papp (PAMPA; 16 h): 3.5 ×10⁻⁶ cm/s
N=c1c2c(-c3ccccc3)c(-c3ccccc3)n(CCc3ccccc3)c2ncn1CC1CCOCC1 — Papp (PAMPA; 50 µM, 30 min): 1230 ×10⁻⁶ cm/s
Cc1cccc(/C=C/[C@@H]2[C@H](N3C(=O)OC[C@@H]3c3ccccc3)C(=O)N2[C@H](CC(=O)N2CCC(N3CCCCC3)CC2)C(=O)N[C@H](C)c2ccccc2)c1 — Papp (PAMPA-BBB; 25 µg/mL, 18 h, pH 7.4): > 4 ×10⁻⁶ cm/s
c1ccc(-c2nc(NCc3ccco3)c3ccccc3n2)nc1 — Papp (PAMPA; 10 µM, 3 h, pH 7.4): 22.8 ×10⁻⁶ cm/s
C[C@H](Nc1ccnc(Nc2cccc(-c3cccnc3)c2)n1)C(=O)O — Papp (PAMPA; 50 nM, 30 min): 9.7 ×10⁻⁶ cm/s
O=c1[nH]c2cc(-c3ccc(F)cc3)sc2c(=O)n1O — Papp (PAMPA; 10 µM, 5 h): 0.6 ×10⁻⁶ cm/s
CC(C)Nc1ccnc(Nc2ccccc2-c2ccccc2)n1 — Papp (PAMPA; 50 nM, 30 min): 2360 ×10⁻⁶ cm/s
c1ccc(-c2nc(N3CCC(c4ccccn4)C3)c3ccccc3n2)nc1 (centres unmarked) — Papp (PAMPA; 10 µM, 3 h, pH 7.4): 22.6 ×10⁻⁶ cm/s
N#Cc1ccc(/C=C/CN(CC[C@H](N)C(=O)O)C[C@H]2O[C@@H](n3cnc4c(N)ncnc43)[C@H](O)[C@@H]2O)cc1 — Papp (PAMPA; 200 µM, 5 h): 0.01 ×10⁻⁶ cm/s
c1ccc(-c2nc(N3CCc4nc[nH]c4C3)c3ccccc3n2)nc1 — Papp (PAMPA; 10 µM, 3 h, pH 7.4): 11.8 ×10⁻⁶ cm/s
CC(C)[C@@H]1NC(=O)[C@@H](Cc2ccccc2)OC(=O)CN(C)C(=O)[C@H](C(C)C)NC(=O)[C@@H](Cc2ccccc2)OC(=O)CN(C)C1=O — Papp (PAMPA): 56 ×10⁻⁶ cm/s
COc1ccc(C(CO)Nc2ncnc3sc(-c4ccccc4)cc23)cc1 (centres unmarked) — Papp (PAMPA): 240 ×10⁻⁶ cm/s
O=C(O)c1ccc2c(c1)nc(Nc1cccc(Cl)c1)c1ccncc12 — Papp (PAMPA; 5 h, pH 7.4): 0.728 ×10⁻⁶ cm/s
Cc1nc2n(c(=O)c1CCN1CCC(c3noc4cc(F)ccc34)CC1)CCCC2 — Papp (PAMPA-BBB; 50 µM, 16 h, pH 7.4): 15.5 ×10⁻⁶ cm/s
COc1ccc(Cn2c(-c3ccccc3)c(-c3ccccc3)c3c(=N)n(CC4CCOCC4)cnc32)cc1 — Papp (PAMPA; 50 µM, 30 min): 1270 ×10⁻⁶ cm/s
c1ccc(-c2nc(NCc3nc4ccccc4o3)c3ccccc3n2)nc1 — Papp (PAMPA; 10 µM, 3 h, pH 7.4): 27.8 ×10⁻⁶ cm/s
CC(C)Nc1ccnc(Nc2cccc(-c3ccccn3)c2)n1 — Papp (PAMPA; 50 nM, 30 min): 2010 ×10⁻⁶ cm/s
O=c1[nH]c2scc(-c3ccc(Cl)cc3)c2c(=O)n1O — Papp (PAMPA; 10 µM, 5 h): 0.5 ×10⁻⁶ cm/s
